According to ChEMBL document CHEMBL1153226, “Isoxazolopyridone derivatives as allosteric metabotropic glutamate receptor 7 antagonists” (Bioorg Med Chem Lett, 2010):
In brackets after ≈: the same amount, converted by molar mass.

How the values were obtained:
[1] = molecular target: Metabotropic glutamate receptor 7 (Rattus norvegicus, UniProt P35400); assay: Antagonist activity at rat mGluR7 expressed in CHO cells assessed as inhibition of LAP-induced intracellular calcium mobilization by FLIPR; format: functional, cell-based
Sequence of Metabotropic glutamate receptor 7 (P35400 whole entry): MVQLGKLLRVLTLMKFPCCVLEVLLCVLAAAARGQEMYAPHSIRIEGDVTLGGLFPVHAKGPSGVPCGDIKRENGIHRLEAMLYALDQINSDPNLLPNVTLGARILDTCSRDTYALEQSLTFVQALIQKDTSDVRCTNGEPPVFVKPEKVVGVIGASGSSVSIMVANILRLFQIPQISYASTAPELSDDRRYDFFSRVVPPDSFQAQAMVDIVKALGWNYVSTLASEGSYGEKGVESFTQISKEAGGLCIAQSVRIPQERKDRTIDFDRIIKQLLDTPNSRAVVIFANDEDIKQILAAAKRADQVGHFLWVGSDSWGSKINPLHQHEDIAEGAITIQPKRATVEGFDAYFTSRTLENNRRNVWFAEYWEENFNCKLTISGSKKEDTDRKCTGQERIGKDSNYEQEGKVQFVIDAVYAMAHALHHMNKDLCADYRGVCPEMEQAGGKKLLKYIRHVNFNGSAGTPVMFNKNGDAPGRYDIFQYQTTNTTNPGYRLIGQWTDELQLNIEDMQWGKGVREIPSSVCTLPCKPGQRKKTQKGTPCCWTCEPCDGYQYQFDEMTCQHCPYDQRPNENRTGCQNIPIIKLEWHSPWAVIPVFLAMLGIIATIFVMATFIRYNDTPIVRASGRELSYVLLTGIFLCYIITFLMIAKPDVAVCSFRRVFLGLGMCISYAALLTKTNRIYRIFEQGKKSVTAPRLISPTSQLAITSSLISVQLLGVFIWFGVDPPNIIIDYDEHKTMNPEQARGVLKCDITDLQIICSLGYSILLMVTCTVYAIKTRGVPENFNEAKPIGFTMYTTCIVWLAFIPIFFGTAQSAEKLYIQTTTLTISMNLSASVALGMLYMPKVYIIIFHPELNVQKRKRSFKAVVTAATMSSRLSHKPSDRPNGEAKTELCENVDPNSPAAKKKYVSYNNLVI
Procedure, shortened: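 CHO cells co-expressing mGluR7 and Gα15 were challenged with L-AP, and Ca2+ mobilization was read. IC50 was calculated from inhibition curves as the mean of at least two independent assays.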

[2] = Plasma concentration in Sprague-Dawley rat at 2 mg/kg, po after 0.5 hrs; format: ADME, organism-based; set-up: dose 2 mg/kg, route oral
[3] = Solubility at pH 7.4; format: physicochemical; details: buffer
[4] = Plasma concentration in Sprague-Dawley rat at 10 mg/kg, po after 0.5 hrs; format: ADME, organism-based; set-up: dose 10 mg/kg, route oral
Procedure, shortened: (§1)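 Male Sprague-Dawley rats (7–10 weeks, 200–400 g, n = 3) were dosed orally at 10 mg/kg as a 0.5% methylcellulose suspension. Aortic blood was taken under isoflurane at 0.5 and 2 h, and brain at 2 h. Plasma and brain homogenate were deproteinized with threefold ethanol plus internal standard and analysed by LC–MS/MS against a relative calibration curve. B/P = brain (nmol/g) / plasma level.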

[5] = AUC in Sprague-Dawley rat at 1 mg/kg, iv and 3 mg/kg, po; details: plasma
[6] = Plasma clearance in Sprague-Dawley rat at 1 mg/kg, iv and 3 mg/kg, po
[7] = Ratio of drug level in brain to plasma in Sprague-Dawley rat at 10 mg/kg, po after 2 hrs; format: ADME, organism-based; set-up: dose 10 mg/kg, route oral; details: read-out: BPR; procedure, shortened: as §1
[8] = Oral bioavailability in Sprague-Dawley rat at 10 mg/kg; format: ADME, organism-based; details: in vivo, 3 mg/kg, in the assay text read “3 mg/kg” for “10 mg/kg”
Procedure, shortened: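 Male SD rats (n = 3) were given a single iv dose of 1 mg/kg in PEG400/EtOH/H2O (50:10:40), or an oral gavage dose as a 0.5% methylcellulose aqueous suspension. Blood was sampled at multiple times up to 8 h. Plasma was deproteinized with ethanol containing internal standard. Values are means.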

Structure (SMILES)	IC50 [1]	other results
COc1ccc(-c2cc3onc(-c4ccccc4)c3c(=O)n2C)cc1	22 nM	–
Cn1c(-c2ccc3c(c2)OCO3)cc2onc(-c3ccccc3)c2c1=O	26 nM	–
COc1ccc(-c2noc3cc(-c4ccccc4)n(C)c(=O)c23)cc1	29 nM	–
Cn1c(-c2ccccc2)cc2onc(-c3ccncc3)c2c1=O	101 nM	–
CN(C)c1ccc(-c2cc3onc(-c4ccccc4)c3c(=O)n2C)cc1	140 nM	–
COc1ccc(-c2cc3onc(-c4ccncc4)c3c(=O)n2C)cc1	26 nM	concentration at 0.5 h [2]: 3.9 µM; solubility [3]: 3.3 µg/mL (≈ 9.9 µM); concentration at 0.5 h [4]: 5.1 µM; AUC [5]: 0.71 µM·h; clearance [6]: 1 mL/min/kg; Kp at 2 h [7]: 1; bioavailability [8]: 65%
CN(C)c1cccc(-c2cc3onc(-c4ccccc4)c3c(=O)n2C)c1	31 nM	–
Cn1c(-c2cccc(C(F)(F)F)c2)cc2onc(-c3ccccc3)c2c1=O	96 nM	–
COc1ccc(-c2cc3onc(-c4ccccc4)c3c(=O)n2C)cc1F	210 nM	–
COc1cccc(-c2noc3cc(-c4ccccc4)n(C)c(=O)c23)c1	12 nM	–
CCCc1ccc(-c2cc3onc(-c4ccccc4)c3c(=O)n2C)cc1	150 nM	–
COc1ccccc1-c1noc2cc(-c3ccccc3)n(C)c(=O)c12	21 nM	–
Cc1ccc(-c2cc3onc(-c4ccccc4)c3c(=O)n2C)cc1	51 nM	–
Cn1c(-c2ccc(F)cc2)cc2onc(-c3ccccc3)c2c1=O	72 nM	–
Cn1c(-c2ccccc2)cc2onc(-c3ccccc3)c2c1=O	20 nM	solubility [3]: 0.17 µg/mL (≈ 0.562 µM)
Cn1c(-c2ccccc2)cc2onc(-c3cccnc3)c2c1=O	240 nM	–
Cn1c(-c2ccccc2)cc2onc(-c3ccccn3)c2c1=O	1000 nM	–
CCn1c(-c2ccccc2)cc2onc(-c3ccccc3)c2c1=O	910 nM	–
CC(C)n1c(-c2ccccc2)cc2onc(-c3ccccc3)c2c1=O	> 10000 nM	–
CC(C)Oc1ccc(-c2cc3onc(-c4ccccc4)c3c(=O)n2C)cc1	> 10000 nM	–
COc1ccc(-c2cc3onc(-c4ccccc4)c3c(=O)n2C)cc1Br	580 nM	–
